Results from ChEMBL document CHEMBL1154626, “Novel, potent, and selective quinoxaline-based 5-HT(3) receptor ligands. 1. Further structure-activity relationships and pharmacological characterization” (J Med Chem, 2009).
Active and inactive are the calls of the source. The calls are words filed in the database; no cut-off is given here.

How the values were obtained:
[1] = biological target: T1, 5-hydroxytryptamine receptor 3A (Rattus norvegicus, UniProt P35563); assay: Displacement of [3H]LY278584 from 5HT3 receptor in rat cortical homogenate
T1 sequence (P35563 whole entry): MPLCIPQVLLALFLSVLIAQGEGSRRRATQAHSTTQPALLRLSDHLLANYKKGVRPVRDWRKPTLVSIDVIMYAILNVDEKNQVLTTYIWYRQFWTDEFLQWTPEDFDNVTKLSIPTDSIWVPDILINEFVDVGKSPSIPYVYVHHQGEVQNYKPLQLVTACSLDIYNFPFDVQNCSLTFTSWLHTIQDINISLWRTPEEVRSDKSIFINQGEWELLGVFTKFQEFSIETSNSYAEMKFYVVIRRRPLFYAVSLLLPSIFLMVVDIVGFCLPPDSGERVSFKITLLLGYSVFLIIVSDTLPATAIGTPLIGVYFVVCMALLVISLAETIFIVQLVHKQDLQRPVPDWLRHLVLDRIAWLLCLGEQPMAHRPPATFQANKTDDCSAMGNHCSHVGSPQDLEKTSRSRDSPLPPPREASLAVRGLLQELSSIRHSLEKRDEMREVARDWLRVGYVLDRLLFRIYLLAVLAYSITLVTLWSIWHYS
Outline: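 Rat cortical homogenate, competition against [3H]LY278584 binding. Ki is the concentration giving half-maximal inhibition of binding, as the mean ± S.E.M. of three determinations.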

Rattus norvegicus [2] = assay: Antagonist activity at 5HT3 receptor in Sprague-Dawley rat assessed as inhibition of 1-phenylbiguanide-induced bradycardia at 100 ug/kg, iv administered 5 mins before 1-phenylbiguanide challenge measured after 5 to 30 mins post-treatment by von Bezold-Jarisch reflex test; format: functional
Outline: (§1)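 Urethane-anesthetized rats, compound given iv. Agonism was scored as the compound itself evoking the von Bezold-Jarisch reflex (bradycardia). Antagonism was tested by giving the compound iv 5, 15 or 30 min before phenylbiguanide (PBG) and scoring the reduction of PBG-evoked bradycardia. ED50 is the dose giving half of the maximal bradycardia evoked by the same compound.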

Rattus norvegicus [3] = assay: Agonist activity at 5HT3 receptor in Sprague-Dawley rat assessed as induction of bradycardia at 100 ug/kg, iv measured after 5 to 30 mins post-treatment by von Bezold-Jarisch reflex test; format: functional; outline: as §1
Rattus norvegicus [4] = assay: Agonist activity at 5HT3 receptor in Sprague-Dawley rat assessed as induction of bradycardia at 10 ug/kg, iv measured after 5 to 30 mins post-treatment by von Bezold-Jarisch reflex test; format: functional; outline: as §1
Rattus norvegicus [5] = assay: Antagonist activity at 5HT3 receptor in Sprague-Dawley rat assessed as inhibition of 1-phenylbiguanide-induced bradycardia at 10 ug/kg, iv administered 5 mins before 1-phenylbiguanide challenge measured after 5 to 30 mins post-treatment by von Bezold-Jarisch reflex test; format: functional; outline: as §1
Rattus norvegicus [6] = assay: Antagonist activity at 5HT3 receptor in Sprague-Dawley rat assessed as inhibition of 1-phenylbiguanide-induced bradycardia at 50 ug/kg, iv administered 5 mins before 1-phenylbiguanide challenge measured after 5 to 30 mins post-treatment by von Bezold-Jarisch reflex test; format: functional; outline: as §1
Rattus norvegicus [7] = assay: Agonist activity at 5HT3 receptor in iv dosed Sprague-Dawley rat assessed as induction of bradycardia measured after 5 to 30 mins post-treatment by von Bezold-Jarisch reflex test; format: functional; outline: as §1
[8] = biological target: T2, 5-hydroxytryptamine receptor 3A (Cavia porcellus, UniProt O70212); assay: Antagonist activity at 5HT3 receptor in spontaneously beating guinea pig right atrium assessed as inhibition of serotonin-induced maximum response by noncompetitive binding assay; format: tissue-based, Cardiac atrium; conditions: read-out: IC50
T2 sequence (O70212 whole entry): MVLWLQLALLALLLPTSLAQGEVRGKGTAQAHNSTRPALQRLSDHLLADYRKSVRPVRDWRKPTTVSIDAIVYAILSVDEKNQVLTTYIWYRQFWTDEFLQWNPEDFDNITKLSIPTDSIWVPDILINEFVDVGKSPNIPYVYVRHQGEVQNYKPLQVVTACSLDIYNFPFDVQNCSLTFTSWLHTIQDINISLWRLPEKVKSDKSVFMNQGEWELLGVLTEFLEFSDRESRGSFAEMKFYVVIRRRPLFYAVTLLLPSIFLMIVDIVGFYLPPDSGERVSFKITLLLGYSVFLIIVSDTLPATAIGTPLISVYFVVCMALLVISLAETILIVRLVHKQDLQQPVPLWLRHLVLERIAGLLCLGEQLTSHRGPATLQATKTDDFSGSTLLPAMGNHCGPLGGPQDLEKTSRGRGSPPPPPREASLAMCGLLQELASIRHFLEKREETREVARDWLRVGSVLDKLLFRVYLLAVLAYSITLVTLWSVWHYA
Outline: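 Spontaneously beating guinea pig right atria, exposed 30 min to test compound at 10 μM, followed by cumulative 5-HT log concentration-response curves versus control. Mean ± SEM of five to seven observations.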

Rattus norvegicus [9] = assay: Agonist activity at 5HT3 receptor in Sprague-Dawley rat assessed as induction of bradycardia at 50 ug/kg, iv measured after 5 to 30 mins post-treatment by von Bezold-Jarisch reflex test; format: functional; outline: as §1
Rattus norvegicus [10] = assay: Antagonist activity at 5HT3 receptor in iv dosed Sprague-Dawley rat assessed as inhibition of 1-phenylbiguanide-induced bradycardia administered 5 mins before 1-phenylbiguanide challenge measured after 5 to 30 mins post-treatment by von Bezold-Jarisch reflex test; format: functional; outline: as §1
D(2) dopamine receptor = D(2) dopamine receptor (Rattus norvegicus, UniProt P61169); assay: Displacement of [3H]spiperone from dopamine D2 receptor in rat striatum
[11] = biological target: T3, 5-hydroxytryptamine receptor 1A (Rattus norvegicus, UniProt P19327); assay: Displacement of [3H]8-OHDPAT from 5HT1A receptor in rat hippocampus; format: tissue-based
T3 sequence (P19327 whole entry): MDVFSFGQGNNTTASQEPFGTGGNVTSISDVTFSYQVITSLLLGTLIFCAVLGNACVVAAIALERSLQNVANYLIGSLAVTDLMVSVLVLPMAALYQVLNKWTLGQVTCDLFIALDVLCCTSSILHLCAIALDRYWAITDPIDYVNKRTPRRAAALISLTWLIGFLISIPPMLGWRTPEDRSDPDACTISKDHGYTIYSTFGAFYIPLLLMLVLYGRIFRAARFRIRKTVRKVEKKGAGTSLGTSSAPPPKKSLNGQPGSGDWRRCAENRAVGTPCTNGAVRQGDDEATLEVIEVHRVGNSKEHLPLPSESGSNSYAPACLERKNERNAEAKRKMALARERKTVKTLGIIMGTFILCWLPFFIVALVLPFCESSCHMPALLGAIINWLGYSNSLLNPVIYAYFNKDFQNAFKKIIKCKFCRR

[12] = biological target: T4, Adrenergic receptor alpha-1 (Rattus norvegicus, UniProt P15823+P23944+P43140); assay: Displacement of [3H]prazosin from adrenergic alpha1 receptor in rat cortex
T4 sequence (P15823 whole entry): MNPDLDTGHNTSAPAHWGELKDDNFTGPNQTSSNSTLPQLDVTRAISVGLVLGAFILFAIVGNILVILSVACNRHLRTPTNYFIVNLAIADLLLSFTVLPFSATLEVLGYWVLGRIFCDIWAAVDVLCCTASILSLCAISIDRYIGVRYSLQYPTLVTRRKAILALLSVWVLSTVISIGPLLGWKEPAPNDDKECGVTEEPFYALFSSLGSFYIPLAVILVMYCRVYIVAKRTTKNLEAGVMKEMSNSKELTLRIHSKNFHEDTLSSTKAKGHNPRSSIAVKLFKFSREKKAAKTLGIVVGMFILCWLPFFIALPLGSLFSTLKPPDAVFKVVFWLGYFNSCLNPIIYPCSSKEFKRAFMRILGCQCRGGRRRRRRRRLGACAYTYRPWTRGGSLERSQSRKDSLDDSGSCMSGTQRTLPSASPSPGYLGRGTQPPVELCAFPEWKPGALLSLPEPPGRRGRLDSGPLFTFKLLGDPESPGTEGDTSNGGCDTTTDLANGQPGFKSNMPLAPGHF
T4 sequence (P23944 whole entry): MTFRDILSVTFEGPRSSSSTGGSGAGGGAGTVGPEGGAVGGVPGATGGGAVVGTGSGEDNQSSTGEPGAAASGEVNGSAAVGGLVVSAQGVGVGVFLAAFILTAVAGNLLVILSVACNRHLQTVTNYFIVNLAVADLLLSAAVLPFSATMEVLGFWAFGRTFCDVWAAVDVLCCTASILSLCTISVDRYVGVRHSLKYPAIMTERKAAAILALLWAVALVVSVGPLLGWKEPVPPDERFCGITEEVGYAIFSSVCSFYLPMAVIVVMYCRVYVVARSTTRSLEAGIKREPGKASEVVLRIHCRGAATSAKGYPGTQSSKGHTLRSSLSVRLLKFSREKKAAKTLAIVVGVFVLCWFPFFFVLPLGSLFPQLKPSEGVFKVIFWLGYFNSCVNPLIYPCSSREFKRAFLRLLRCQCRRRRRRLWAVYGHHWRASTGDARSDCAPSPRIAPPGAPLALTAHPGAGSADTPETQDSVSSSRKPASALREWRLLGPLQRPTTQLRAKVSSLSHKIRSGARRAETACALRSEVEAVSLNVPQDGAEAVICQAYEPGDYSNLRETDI
T4 sequence (P43140 whole entry): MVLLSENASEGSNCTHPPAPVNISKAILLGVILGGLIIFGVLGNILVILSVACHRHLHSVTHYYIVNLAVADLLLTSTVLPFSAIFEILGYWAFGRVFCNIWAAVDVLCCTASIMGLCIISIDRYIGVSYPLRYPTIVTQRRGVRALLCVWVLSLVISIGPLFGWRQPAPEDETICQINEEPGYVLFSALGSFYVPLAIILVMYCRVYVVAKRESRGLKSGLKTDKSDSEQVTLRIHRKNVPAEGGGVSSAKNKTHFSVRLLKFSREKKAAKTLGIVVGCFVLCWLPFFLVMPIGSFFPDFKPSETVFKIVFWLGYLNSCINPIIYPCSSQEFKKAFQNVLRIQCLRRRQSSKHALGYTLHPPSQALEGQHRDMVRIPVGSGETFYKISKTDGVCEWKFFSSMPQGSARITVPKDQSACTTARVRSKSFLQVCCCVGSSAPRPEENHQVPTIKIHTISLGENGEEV

D(1A) dopamine receptor = D(1A) dopamine receptor (Rattus norvegicus, UniProt P18901); assay: Displacement of [3H]SCH-23390 from dopamine D1 receptor in rat striatum
[13] = biological target: T5, Alpha-2A adrenergic receptor (Rattus norvegicus, UniProt P22909); assay: Displacement of [3H]RX821002 from adrenergic alpha2 receptor in rat cortex
T5 sequence (P22909 whole entry): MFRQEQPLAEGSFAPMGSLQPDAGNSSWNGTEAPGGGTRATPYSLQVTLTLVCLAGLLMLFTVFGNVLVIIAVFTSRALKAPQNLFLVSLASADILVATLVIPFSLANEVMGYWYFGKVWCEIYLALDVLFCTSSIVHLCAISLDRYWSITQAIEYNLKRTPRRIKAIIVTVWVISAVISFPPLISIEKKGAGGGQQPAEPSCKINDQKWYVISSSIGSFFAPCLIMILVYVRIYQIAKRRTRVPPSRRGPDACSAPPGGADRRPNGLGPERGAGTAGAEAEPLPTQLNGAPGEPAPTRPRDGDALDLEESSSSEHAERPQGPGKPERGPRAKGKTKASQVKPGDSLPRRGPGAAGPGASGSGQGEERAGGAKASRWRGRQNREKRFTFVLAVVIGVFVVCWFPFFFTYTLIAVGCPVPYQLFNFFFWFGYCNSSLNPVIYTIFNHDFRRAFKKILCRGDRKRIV

[14] = biological target: 5-hydroxytryptamine receptor 2A (Rattus norvegicus, UniProt P14842); assay: Displacement of [3H]ketanserin from 5HT2A receptor in rat cortex
Chain of 5-hydroxytryptamine receptor 2A (P14842 whole entry): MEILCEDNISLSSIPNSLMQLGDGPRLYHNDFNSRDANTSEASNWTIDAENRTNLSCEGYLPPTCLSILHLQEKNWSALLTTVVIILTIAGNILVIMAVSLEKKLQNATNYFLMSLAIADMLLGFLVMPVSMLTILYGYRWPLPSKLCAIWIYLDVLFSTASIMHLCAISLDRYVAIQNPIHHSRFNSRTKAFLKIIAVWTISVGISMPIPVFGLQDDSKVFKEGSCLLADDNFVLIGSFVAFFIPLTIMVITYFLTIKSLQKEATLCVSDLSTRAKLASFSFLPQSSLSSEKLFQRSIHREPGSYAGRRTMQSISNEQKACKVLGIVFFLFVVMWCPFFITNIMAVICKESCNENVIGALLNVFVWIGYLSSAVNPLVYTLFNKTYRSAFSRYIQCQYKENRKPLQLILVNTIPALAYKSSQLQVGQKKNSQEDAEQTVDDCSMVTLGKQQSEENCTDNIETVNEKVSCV

Chain of D(1A) dopamine receptor (P18901 whole entry): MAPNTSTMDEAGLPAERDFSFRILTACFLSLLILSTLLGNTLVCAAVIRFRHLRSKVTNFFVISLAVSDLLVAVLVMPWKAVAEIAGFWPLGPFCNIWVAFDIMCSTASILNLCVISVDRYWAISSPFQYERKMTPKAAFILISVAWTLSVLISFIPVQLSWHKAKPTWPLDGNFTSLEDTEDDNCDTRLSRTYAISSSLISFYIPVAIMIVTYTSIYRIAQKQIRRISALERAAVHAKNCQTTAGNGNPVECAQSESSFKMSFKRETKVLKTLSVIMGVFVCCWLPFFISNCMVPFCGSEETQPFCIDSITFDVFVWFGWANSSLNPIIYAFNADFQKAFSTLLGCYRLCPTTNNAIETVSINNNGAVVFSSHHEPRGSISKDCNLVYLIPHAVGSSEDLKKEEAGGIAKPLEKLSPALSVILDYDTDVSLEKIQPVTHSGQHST
Chain of D(2) dopamine receptor (P61169 whole entry): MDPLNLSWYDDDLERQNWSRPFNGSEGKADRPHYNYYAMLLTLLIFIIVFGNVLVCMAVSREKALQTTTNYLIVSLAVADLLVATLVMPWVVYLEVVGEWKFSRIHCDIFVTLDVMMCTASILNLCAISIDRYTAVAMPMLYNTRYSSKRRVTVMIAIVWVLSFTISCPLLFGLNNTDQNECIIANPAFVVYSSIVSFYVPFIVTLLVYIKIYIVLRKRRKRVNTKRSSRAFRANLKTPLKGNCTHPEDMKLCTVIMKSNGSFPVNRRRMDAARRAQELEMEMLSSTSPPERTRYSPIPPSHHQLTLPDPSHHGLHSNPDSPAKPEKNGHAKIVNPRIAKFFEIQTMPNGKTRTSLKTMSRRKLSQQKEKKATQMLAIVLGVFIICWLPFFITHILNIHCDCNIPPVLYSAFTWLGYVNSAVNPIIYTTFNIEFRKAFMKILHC

Cc1cccc2nc(N3CCN(Cc4ccccc4)CC3)c3cccn3c12
Ki [1]: 8.8 nM

NNC(=O)CN1CCN(c2nc3cc(F)ccc3n3cccc23)CC1
Activity (Rattus norvegicus [2]): inactive | Activity (Rattus norvegicus [3]): 80% | Ki ([1]; read-out: Ki): 44.3 nM | Activity (Rattus norvegicus [4]): inactive | Activity (Rattus norvegicus [5]): inactive | Activity (Rattus norvegicus [6]): inactive | ED50 (Rattus norvegicus [7]): 0.057 mg/kg

Cc1cccc2nc(N3CCN(CCn4ccnc4)CC3)c3cccn3c12
Ki ([1]; read-out: Ki): 17.8 nM

Fc1ccc2c(c1)nc(N1CCN(CCn3ccnc3)CC1)c1cccn12
Ki ([1]; read-out: Ki): 22.2 nM

Oc1ccc2c(c1)nc(N1CCN(Cc3c[nH]cn3)CC1)c1cccn12
Ki ([1]; read-out: Ki): 2.25 nM | IC50 [8]: 2630 nM | Activity (Rattus norvegicus [4]): 45% | Activity (Rattus norvegicus [5]): 62% | Activity (Rattus norvegicus [9]): 50% | ID50 (Rattus norvegicus [10]): 0.0065 mg/kg | Activity (Rattus norvegicus [6]): 90% | ED50 (Rattus norvegicus [7]): 0.028 mg/kg

CN1CCN(c2nc3cccc(F)c3n3cccc23)CC1
Ki ([1]; read-out: Ki): 0.44 nM | ID50 (Rattus norvegicus [10]): 0.12 mg/kg

CN1CCN(c2nc3cc(F)ccc3n3cccc23)CC1
Ki ([1]; read-out: Ki): 0.81 nM | ID50 (Rattus norvegicus [10]): 0.6 mg/kg

Fc1ccc2c(c1)nc(N1CCN(Cc3ncc[nH]3)CC1)c1cccn12
Ki (D(2) dopamine receptor): > 10000 nM | Ki [11]: > 10000 nM | Ki ([1]; read-out: Ki): 5.6 nM | Ki [12]: > 10000 nM | Ki (D(1A) dopamine receptor): > 10000 nM | Ki [13]: > 10000 nM | Ki [14]: > 10000 nM

Fc1ccc2c(c1)nc(N1CCN(Cc3ccccc3)CC1)c1cccn12
Ki [1]: 13 nM

Cc1cccc2nc(N3CCN(C)CC3)c3cccn3c12
Ki ([1]; read-out: Ki): 0.79 nM

Fc1ccc2c(c1)nc(N1CCN(CCc3cnc[nH]3)CC1)c1cccn12
Ki ([1]; read-out: Ki): 330 nM

Cc1cccc2nc(N3CCN(Cc4c[nH]cn4)CC3)c3cccn3c12
Ki [12]: > 10000 nM | Activity (Rattus norvegicus [4]): inactive | Activity (Rattus norvegicus [5]): 60% | ID50 (Rattus norvegicus [10]): 0.0035 mg/kg | ED50 (Rattus norvegicus [7]): 0.037 mg/kg

Cc1cccc2nc(N3CCN(Cc4cnc[nH]4)CC3)c3cccn3c12
Ki (D(2) dopamine receptor): > 10000 nM | Ki [11]: > 10000 nM | Ki ([1]; read-out: Ki): 0.49 nM | Ki (D(1A) dopamine receptor): > 10000 nM | Ki [13]: > 10000 nM | Ki [14]: 9810 nM

Fc1ccc2c(c1)nc(N1CCN(CC3=NCCN3)CC1)c1cccn12
Ki ([1]; read-out: Ki): 30 nM
